In ChEMBL document CHEMBL3244116, “New antiarrhythmic agents. 2. Amide alkyl alpha-amino xylidides” (J Med Chem, 1979):

How the values were obtained:
[1] = system: Mus musculus; experiment: Antiarrhythmic activity in Swiss albino mouse assessed as protection against chloroform-induced fibrillation at 100 mg/kg, sc treated 20 mins before chloroform challenge; format: functional, Heart; details: route subcutaneous
Procedure, shortened: (§1)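 Mice were given test agents subcutaneously, 100 mg/kg in preliminary runs, and were then challenged with chloroform to induce ventricular fibrillation (a modification of Lawson's method). Protection is expressed as the percent of challenged animals that survived the challenge. In the same animals, ataxia, convulsions, loss of righting reflex and death were scored as the percent of treated animals.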

[2] = system: Mus musculus; experiment: Toxicity in Swiss albino mouse assessed as convulsion at 100 mg/kg, sc measured up to 20 mins; format: organism-based; parameters: dose 100 mg/kg, route subcutaneous; details: in vivo; procedure, shortened: as §1
[3] = system: Mus musculus; experiment: Toxicity in Swiss albino mouse assessed as ataxia at 100 mg/kg, sc measured up to 20 mins; format: organism-based; parameters: dose 100 mg/kg, route subcutaneous; details: in vivo; procedure, shortened: as §1
[4] = Toxicity in Swiss albino mouse assessed as death at 100 mg/kg, sc measured up to 20 mins; format: organism-based; parameters: dose 100 mg/kg, route subcutaneous; details: in vivo, read-out: Activity
Procedure, shortened: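 Mice given 100 mg/kg subcutaneously in preliminary screening, then later challenged with chloroform to induce ventricular fibrillation. CNS signs were recorded in the same animals. Value is the percent of treated animals that died.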

[5] = system: Mus musculus; experiment: Toxicity in Swiss albino mouse assessed as loss of righting reflex at 100 mg/kg, sc measured up to 20 mins; format: organism-based; parameters: dose 100 mg/kg, route subcutaneous; details: in vivo; procedure, shortened: as §1
[6] = system: Mus musculus; experiment: Antiarrhythmic activity in sc dosed Swiss albino mouse assessed as protection against chloroform-induced ventricular fibrillation; format: functional; details: Heart; procedure, shortened: as §1
[7] = system: Mus musculus; experiment: Ratio of lidocaine ED50 to compound ED50 for antiarrhythmic activity sc dosed Swiss albino mouse assessed as protection against chloroform-induced ventricular fibrillation; format: functional, Heart
Procedure, shortened: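 Each ED50 against chloroform-induced ventricular fibrillation in subcutaneously dosed mice came from at least three doses. Potency was calculated relative to lidocaine on a molar basis.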

[8] = system: Canis familiaris; experiment: Toxicity in iv dosed left anterior descending coronary artery ligated myocardial infarction dog model assessed as dose required to cause convulsion after infusion off; format: organism-based, Canis lupus familiaris; details: in vivo
Procedure, shortened: (§2)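 Test agents were infused intravenously into dogs with coronary artery ligation-induced myocardial infarction and ventricular arrhythmias. In some runs, infusion stopped at clearing or at convulsion. In others, it continued until clearing. Ectopic beats, CNS signs (convulsions, opisthotonus, clonic spasms), respiratory arrest and mean arterial blood pressure were recorded, and doses are given in mmol/kg. Values are means±SD of 5–14 experiments or the mean of 8.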

[9] = system: Canis familiaris; experiment: Antiarrhythmic activity in left anterior descending coronary artery ligated myocardial infarction dog model assessed as clearing value as reduction in ventricular ectopic beat rate per min at infusion rate 0.5 mg/kg/min, iv treated until arrhythmia cleared; format: functional, Canis lupus familiaris, Heart; procedure, shortened: as §2
[10] = system: Canis familiaris; experiment: Toxicity in left anterior descending coronary artery ligated myocardial infarction dog model assessed as dose required to cause convulsion at infusion rate at 0.66 mg/kg/min; format: organism-based, Canis lupus familiaris; details: in vivo; procedure, shortened: as §2
[11] = system: Canis familiaris; experiment: Antiarrhythmic activity in left anterior descending coronary artery ligated myocardial infarction dog model assessed as clearing value as reduction in ventricular ectopic beats to <= 5% for 5 mins at infusion rate 0.5 mg/kg/min, iv treated until arrhythmia cleared; format: functional, Canis lupus familiaris, Heart; parameters: scale not given: the % may be the effect or the level left; procedure, shortened: as §2
[12] = system: Canis familiaris; experiment: Antiarrhythmic activity in iv dosed left anterior descending coronary artery ligated myocardial infarction dog model assessed as dose required to reduction in ventricular ectopic beats to <= 5% at infusion rate 0.5 mg/kg/min; format: functional, Canis lupus familiaris, Heart; procedure, shortened: as §2
[13] = system: Canis familiaris; experiment: Antiarrhythmic activity in left anterior descending coronary artery ligated myocardial infarction dog model assessed as mean arterial blood pressure at infusion rate 0.5 mg/kg/min, iv; format: functional, Canis lupus familiaris; procedure, shortened: as §2
[14] = system: Canis familiaris; experiment: Toxicity in left anterior descending coronary artery ligated myocardial infarction dog model assessed as dose required to cause convulsion at infusion rate at 0.5 mg/kg/min; format: organism-based, Canis lupus familiaris; details: in vivo; procedure, shortened: as §2

Compound | Activity [1] [%] | Activity [2] [%] | Activity [3] [%] | mortality at 20 min [4] [%] | Activity [5] [%] | ED50 [6] [µmol/kg] | Ratio ED50 [7] | Activity [8] [mmol/kg] | Activity [9] [bpm] | Activity [10] [mmol/kg] | Activity [11] [%] | Activity [12] [mmol/kg] | Activity [13] [mmHg] | Activity [14] [mmol/kg]
CCC(N)C(=O)N(CC)c1c(C)cccc1C.Cl (stereo not drawn) | 100 | 100 | 100 | 30 | 0 | – | – | – | – | – | – | – | – | –
CCCOc1cc(C)c(N(C)C(=O)CN)c(C)c1.O=C(O)C(=O)O | 70 | 0 | 20 | 0 | 0 | 340 | 0.8 | – | – | – | – | – | – | –
CCCOc1cc(C)c(N(CC)C(=O)CN)c(C)c1.O=C(O)C(=O)O | 100 | 0 | 0 | 0 | 0 | 160 | 1.6 | 0.16 | 168 | 0.13 | 1 | 0.09 | 90 | –
CCCCOc1cc(C)c(N(C)C(=O)CN)c(C)c1.O=C(O)C(=O)O | 100 | 0 | 0 | 0 | 0 | 270 | 1 | – | – | – | – | – | – | –
Cc1cccc(C)c1NC(=O)CN [GLYCINEXYLIDIDE] | 10 | 0 | 0 | 0 | 0 | 900 | 0.3 | – | – | – | – | – | – | –
CCN(CC)CC(=O)Nc1c(C)cccc1C [LIDOCAINE] | 100 | 100 | 100 | 0 | 100 | 260 | 1 | – | 133 | – | 4 | 0.21 | 101 | 0.27
Cc1cccc(C)c1NC(=O)C(C)N (stereo not drawn) [TOCAINIDE] | 20 | 0 | 10 | 0 | 0 | 1300 | 0.2 | – | 148 | – | 2 | 0.32 | 108 | 0.3
